We go through 21 compounds from ChEMBL document CHEMBL1795240, “Synthesis and anti-Trypanosoma cruzi activity of β-lapachone analogues” (Eur J Med Chem, 2011).

pEC50, pIC50: −log10 of the molar value.

One assay deals with Trypanosoma cruzi. The assay can be described thus: Ratio of Benzidazole IC50 to compound IC50 for bloodstream trypomastigote form of Trypanosoma cruzi Y. Format: functional.
Settings: not given
As for `O=C1C(=O)c2ccccc2C2=C1CCC(c1ccccc1)O2` (centres undefined), the “Ratio IC50” value is 2.

Regarding `Cc1ccc(C2CCC3=C(O2)c2ccccc2C(=O)C3=O)cc1` (centres undefined), the “Ratio IC50” value worked out at 2.

Take `O=C1C(=O)c2ccccc2C2=C1C[C@@H]1CC=C[C@@H]1O2`: the “Ratio IC50” value is given as 2.

A further assay concerns Trypanosoma cruzi. The assay can be described thus: Antitrypanosomal activity against bloodstream trypomastigote form of Trypanosoma cruzi Y isolated from albino mouse blood after 24 hrs. Format: functional, organism-based.
Settings: not given
Put shortly: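 Y-strain bloodstream trypomastigotes taken from infected albino mice at peak parasitaemia, isolated by differential centrifugation, and resuspended at 10^7 cells/mL in DMEM with 10% mouse blood. Compounds were added from DMSO stocks, with final DMSO never above 0.1%.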
With `Cc1ccc(C2CC(c3ccc([N+](=O)[O-])cc3)C3=C(O2)c2ccccc2C(=O)C3=O)cc1` (centres undefined), the negative-log IC50 (pIC50) – broadly, −log10 of the IC50, conventionally taken in molar units – is below 2.40.

In turn, `COc1ccc(C2CCC3=C(O2)c2ccccc2C(=O)C3=O)cc1` (centres undefined) had a pIC50 of 3.92.

As for `O=C1C(=O)c2ccccc2C2=C1CCC(c1ccccc1)O2` (centres undefined), the pIC50 was 4.25.

For `CC1(C)CCC2=C(O1)c1ccccc1C1(CO1)C2=O` (centres undefined), the pIC50 was 5.89. This pIC50 lies 1.64 log units higher than the previous one.

As for `CC1(C)OC2=C(C(=O)C(=O)c3ccccc32)C1Nc1ccccc1` (centres undefined), the pIC50 was 4.06.

Compound `CCOC1CC[C@H]2CC3=C(O[C@H]2O1)c1ccccc1C(=O)C3=O` (some centres undefined) gave a pIC50 of 3.48.

For `O=C1C(=O)c2ccccc2C2=C1CCC(c1ccc(F)cc1)O2` (centres undefined), the negative logarithm of the IC50 (pIC50) is 4.01. This pIC50 is 0.53 log units higher than that of the compound before.

Compound `O=C1C(=O)c2ccccc2C2=C1CCC(c1ccc(Cl)cc1)O2` (centres undefined) gave a negative-log IC50 (pIC50) of 4.69. This pIC50 lies 0.68 log units higher than the previous one.

Turning to `Cc1ccc(C2CCC3=C(O2)c2ccccc2C(=O)C3=O)c(C)c1` (centres undefined), the negative logarithm of the IC50 (pIC50) is 3.16.

Take `COC1CC[C@H]2CC3=C(O[C@H]2O1)c1ccccc1C(=O)C3=O` (some centres undefined): the negative-log IC50 (pIC50) is 3.06. This pIC50 and that of the compound before are within 0.2 log units of each other.

`Cc1ccc(C2CCC3=C(O2)c2ccccc2C(=O)C3=O)cc1` (centres undefined) had a pIC50 of 4.29.

Turning to `Cc1ccc(C2CC(c3cccs3)C3=C(O2)c2ccccc2C(=O)C3=O)cc1` (centres undefined), the negative logarithm of the IC50 (pIC50) was 2.73.

On to `CCOc1ccc(C2CCC3=C(O2)c2ccccc2C(=O)C3=O)cc1` (centres undefined), for which the pIC50 is 3.88. This pIC50 lies 1.15 log units higher than the previous one.

`O=C1C(=O)c2ccccc2C2=C1C[C@@H]1CC=C[C@@H]1O2` had a pIC50 of 4.20.

In turn, `CC1(c2ccccc2)CCC2=C(O1)c1ccccc1C(=O)C2=O` (centres undefined) had a negative-log IC50 (pIC50) of 3.91. This pIC50 lies 0.29 log units lower than the previous one.

Compound `O=C1C(=O)c2ccccc2C2=C1C[C@@H]1CCC=C[C@@H]1O2` gave a negative logarithm of the IC50 (pIC50) of 3.79.

The compound `CC1(C)CCc2c(c3ccccc3c3nc(-c4c[nH]c5ccccc45)[nH]c23)O1` showed a negative logarithm of the IC50 (pIC50) of 4.70.

Compound `O=C1C(=O)c2ccccc2C2=C1C[C@@H]1CCCO[C@@H]1O2` showed a pIC50 of 4.45.

Turning to `CC1(C)CCc2c(c3ccccc3c3nc(-c4ccc5c(c4)OCO5)oc23)O1`, the pIC50 was 4.60.

Regarding `Cc1ccc(C2CC(c3ccccc3)C3=C(O2)c2ccccc2C(=O)C3=O)cc1` (centres undefined), the negative-log IC50 (pIC50) was 3.07.

Staying with this assay, now noted: read-out: ED50 (the source's name).
Take `CC1(C)CCc2c(c3ccccc3c3nc4cc(Nc5ccccc5)/c(=N/c5ccccc5)cc-4n(-c4ccccc4)c23)O1`: the pEC50 was 4.21.
